Laboratory results published in ChEMBL document CHEMBL1143691, “Unusual naphthoquinone derivatives from the twigs of Avicennia marina” (2007).
Converted amounts (≈) assume the structure as drawn.

Legend:
Format in all cases: functional
[1] = test system: Enterococcus faecalis; assay: Antimicrobial activity against vancomycin-resistant Enterococcus faecalis 1528 by micro-broth dilution method
How it was run: (§1)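 MIC determined by microbroth dilution following NCCLS (National Committee for Clinical Laboratory Standards) guidelines. Each value is the mean of three independent experiments.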

[2] = test system: Staphylococcus aureus; assay: Antimicrobial activity against methicillin-resistant Staphylococcus aureus 134/93 by micro-broth dilution method; how it was run: as §1
[3] = test system: Mycolicibacterium vaccae; assay: Antimicrobial activity against Mycobacterium vaccae IMET 10670 by microbroth dilution method
How it was run: (§2)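 MIC by microbroth dilution following National Committee for Clinical Laboratory Standards guidelines; values are the mean of three independent experiments. Ciprofloxacin served as the antibacterial reference and amphotericin B as the antifungal reference.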

[4] = test system: Mycolicibacterium aurum; assay: Antimicrobial activity against Mycobacterium aurum SB 66 by micro-broth dilution method; how it was run: as §2
[5] = test system: Mycolicibacterium smegmatis; assay: Antimicrobial activity against Mycobacterium smegmatis SG 987 by microbroth dilution method; how it was run: as §2
[6] = test system: Mycolicibacterium fortuitum; assay: Antimicrobial activity against Mycobacterium fortuitum B by micro-broth dilution method; how it was run: as §2
[7] = test system: Candida albicans; assay: Antimicrobial activity against Candida albicans BMSY 212 by micro-broth dilution method; how it was run: as §2
[8] = test system: L929; assay: Antiproliferative activity against mouse L929 cells
[9] = test system: HeLa; assay: Cytotoxicity against human HeLa cells
How it was run: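 Cytotoxicity in HeLa human cervix carcinoma cells (DSM ACC 57). Reported as CC50, the concentration that kills 50% of treated cells.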

[10] = test system: K562; assay: Antiproliferative activity against human K562 cells

Row | GI50 [10] [µg/mL] | SMILES | MIC [1] [µg/mL] | MIC [2] [µg/mL] | MIC [3] [µg/mL] | MIC [4] [µg/mL] | MIC [5] [µg/mL] | MIC [6] [µg/mL] | MIC [7] [µg/mL] | GI50 [8] [µg/mL] | CC50 [9] [µg/mL]
1 |  | CC(C)(O)[C@H]1OC2=C(C(=O)c3ccccc3C2=O)[C@@H]1O [AVICEQUINONE A] | 50 (≈ 182 µM) | 6.25 (≈ 22.8 µM) | 12.5 (≈ 45.6 µM) | 12.5 (≈ 45.6 µM) | 12.5 (≈ 45.6 µM) | 12.5 (≈ 45.6 µM) | 12.5 (≈ 45.6 µM) |  | 
2 | > 10 | COC(=O)c1ccccc1/C(OC)=C1/C[C@@H](C(C)(C)O)OC1=O [AVICENNONE A] |  |  |  |  |  |  |  | > 10 | > 10
3 | 0.01 (≈ 0.0117 µM) | CC(=O)O[C@H]1C(=O)[C@@]2(C)[C@H]([C@H](OC(=O)c3ccccc3)[C@]3(O)C[C@H](OC(=O)[C@H](O)[C@@H](NC(=O)c4ccccc4)c4ccccc4)C(C)=C1C3(C)C)[C@]1(OC(C)=O)CO[C@@H]1C[C@@H]2O [PACLITAXEL] |  |  |  |  |  |  |  | 0.1 (≈ 0.117 µM) | 0.01 (≈ 0.0117 µM)
4 |  | O=C(O)c1cn(C2CC2)c2cc(N3CCNCC3)c(F)cc2c1=O [CIPROFLOXACIN] | 0.8 (≈ 2.41 µM) | 12.5 (≈ 37.7 µM) | 0.2 (≈ 0.604 µM) | < 0.05 | 0.4 (≈ 1.21 µM) | 0.2 (≈ 0.604 µM) |  |  | 
5 | > 10 | COc1c2c(c(OC)c3ccccc13)[C@H](O)[C@@H](C(C)(C)O)O2 [AVICENOL A] |  |  |  |  |  |  |  | > 10 | > 10
6 |  | C[C@@H]1[C@H](O)[C@@H](C)/C=C/C=C/C=C/C=C/C=C/C=C/C=C/[C@H](O[C@@H]2O[C@H](C)[C@@H](O)[C@H](N)[C@@H]2O)C[C@@H]2O[C@](O)(C[C@@H](O)C[C@@H](O)[C@H](O)CC[C@@H](O)C[C@@H](O)CC(=O)O[C@H]1C)C[C@H](O)[C@H]2C(=O)O [AMPHOTERICIN B] |  |  |  |  |  |  | < 0.05 |  | 
7 | > 10 | COc1c2c(c(OC)c3ccccc13)O[C@H](C(C)(C)O)C2 [AVICENOL C] |  |  |  |  |  |  |  | > 10 | > 10

Row | SMILES | GI50 [10] [µg/mL] | MIC [1] [µg/mL] | MIC [2] [µg/mL] | MIC [3] [µg/mL] | MIC [4] [µg/mL] | MIC [5] [µg/mL] | MIC [6] [µg/mL] | MIC [7] [µg/mL] | GI50 [8] [µg/mL] | CC50 [9] [µg/mL]
8 | CC(C)(O)c1cc2c(o1)C(=O)c1ccccc1C2=O [AVICEQUINONE C] | 1.1 (≈ 4.29 µM) | 50 (≈ 195 µM) | 6.25 (≈ 24.4 µM) | 6.25 (≈ 24.4 µM) | 6.25 (≈ 24.4 µM) | 6.25 (≈ 24.4 µM) | 12.5 (≈ 48.8 µM) | 12.5 (≈ 48.8 µM) | 0.8 (≈ 3.12 µM) | 3.2 (≈ 12.5 µM)
9 | CC(C)(O)[C@@H]1CC2=C(O1)C(=O)c1ccccc1C2=O [STENOCARPOQUINONE B] | 0.2 (≈ 0.774 µM) | 25 (≈ 96.8 µM) | 12.5 (≈ 48.4 µM) | 6.25 (≈ 24.2 µM) | 12.5 (≈ 48.4 µM) | 12.5 (≈ 48.4 µM) | 25 (≈ 96.8 µM) | 12.5 (≈ 48.4 µM) | 1.2 (≈ 4.65 µM) | 4.3 (≈ 16.6 µM)
